Screens as filed in PubChem.
Sampled rows, rich in hits. Any-hit rate of the full collection: about 1.6%.
T cell HTS: T cell immune modulation candidate; 2C CD8+ T cell-vesicle binding, flow cytometry; hits give low values; AID 2052; response (vesicle binding), % at 7 µM; hit rate 0.068% among 330,000;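 active means response, share of CD8 T cells binding vesicles, and their 90th percentile fluorescence all below set limits, cut at about 80% in these data, passing the limit was not always enough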;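 further: values below 100% mean blocked vesicle binding to the CD8+ T cells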
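Assay system: 2C TCR transgenic mouse naive CD8+ T cells, MACS-purified | Read-out: CD8+ gate FL2 mean fluorescence as % of same-row positive control | Signal: High-throughput flow cytometry with anti-B7-1 and anti-CD8 staining | Timing: Binding step 1.5 h, 37 °C, antibody labelling 20 min, ice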
ATG4B inh: inhibitors of human ATG4B cysteine protease | Q9Y4P1 | ATG4B cleavage of LC3-PLA2, NBD-HPC fluorescence, 1 h | inhibition, % at 8.33 µM | hit rate 0.51% among 340,000 | AID 504462; in the data active means inhibition above about 40%
PKA-R1A activ: activators of PKA-R1A complex. P00514+P68181. PKA-R1A dissociation, Cy5-IP20 fluorescence polarization; scaled: DMSO 0%, 113 µM cGMP 100%. activation, % at 11.4 µM. hit rate 0.083% among 340,000. AID 504707;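 active means percent activation above the mean of all tested compounds plus 3 SD, cut at about 19% in these data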;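 further: higher means more PKAc released from R1A so a rise in polarization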
HKDC1 inhibitor: HKDC1 (human) hexokinase inhibition; inhibition, % at 20 µM; AID 493160; hit rate 0.16% among 340,000; recombinant HKDC1, G6PDH/diaphorase resazurin coupled fluorescence; Q2TB90;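 active means inhibition above about 35% when tested at 20 µM, limit read from the data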
Target sequence (Q2TB90 whole entry, looked up): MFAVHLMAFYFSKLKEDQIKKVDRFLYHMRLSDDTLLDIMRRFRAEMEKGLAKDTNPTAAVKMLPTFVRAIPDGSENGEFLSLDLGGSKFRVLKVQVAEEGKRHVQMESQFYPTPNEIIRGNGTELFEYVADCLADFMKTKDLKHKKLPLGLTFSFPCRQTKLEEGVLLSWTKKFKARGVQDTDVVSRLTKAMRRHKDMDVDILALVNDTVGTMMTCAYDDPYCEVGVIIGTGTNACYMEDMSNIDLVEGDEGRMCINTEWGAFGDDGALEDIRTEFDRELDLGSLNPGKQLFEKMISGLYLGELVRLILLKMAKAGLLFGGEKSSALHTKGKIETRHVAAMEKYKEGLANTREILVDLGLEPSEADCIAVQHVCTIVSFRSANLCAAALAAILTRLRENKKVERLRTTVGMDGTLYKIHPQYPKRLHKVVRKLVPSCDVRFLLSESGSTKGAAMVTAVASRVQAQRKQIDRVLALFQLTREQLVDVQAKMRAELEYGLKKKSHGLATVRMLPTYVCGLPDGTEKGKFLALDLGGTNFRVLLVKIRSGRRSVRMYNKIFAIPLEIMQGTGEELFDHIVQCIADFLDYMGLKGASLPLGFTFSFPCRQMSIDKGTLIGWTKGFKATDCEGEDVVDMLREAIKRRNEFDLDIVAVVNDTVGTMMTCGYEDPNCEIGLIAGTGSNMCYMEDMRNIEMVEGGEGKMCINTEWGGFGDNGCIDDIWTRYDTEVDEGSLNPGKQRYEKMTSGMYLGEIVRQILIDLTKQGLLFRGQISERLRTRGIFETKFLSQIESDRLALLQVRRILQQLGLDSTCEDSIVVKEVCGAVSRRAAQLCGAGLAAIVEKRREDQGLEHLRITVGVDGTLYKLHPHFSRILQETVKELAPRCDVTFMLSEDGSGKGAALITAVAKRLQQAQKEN
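Assay system – recombinant HKDC1 (HK5) hexokinase enzyme, produced in-house · Input – HKDC1 at 5 µg/mL · Reagent – glucose plus 1 mM ATP as hexokinase substrates · Timing – 90 min reaction incubation at room temperature, dark · Measured by – G6PDH/diaphorase-coupled fluorescence, 1 mM NADP, 100 µM resazurin, 525/613 nm · Benchmarks – DMSO-enzyme wells negative, buffer-substituted wells positive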
PKA-R2B act: PKA-R2B complex activation; P22694+P31323; PKA-R2B holoenzyme dissociation, Cy5-IP20 fluorescence polarization; R2B truncated from residue 108, S112A mutant; 0% DMSO only, 100% 113 µM cGMP; activation, % at 11.4 µM; hit rate 0.079% among 340,000;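 active means activation above a cutoff set at the mean over all compounds plus 3 SD, cut at about 18% in these data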;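 further: higher means more holoenzyme dissociation and a rise in polarization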
PfG6PD inh: PfG6PD (Plasmodium falciparum) enzyme inhibition; AID 504690; hit rate 0.78% among 350,000; inhibition, % at 20 µM; PfGluPho enzyme, NADPH resazurin-diaphorase fluorescence;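 active means inhibition reaching at least a set limit at 20 µM in the primary screen, cut at about 59% in these data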
ATG4B confirm: ATG4B (human) inhibition, single-dose confirmed; hit rate 92% among 320; shares compounds with ATG4B inh; AID 504757; inhibition, % at 8.33 µM; ATG4B protease fluorescent substrate cleavage assay; in the data active means inhibition above about 39%
PLA2 ctr: inhibits human PLA2, flagging false ATG4B inhibitors; AID 588402; purified PLA2, NBD-C6-HPC fluorescence, 45 min; inhibition, % at 8.33 µM; shares compounds with ATG4B inh; hit rate 66% among 1,600; in the data active means inhibition above about 50%
Of the large screens only hits and unclear results are named; the others gave an inactive call (follow-up assays come after a bar, where shown).

COCCNc1nc(CSc2ccccc2)nc2sc(C)c(C)c12	ATG4B inh 46 | PLA2 ctr inactive
CCOc1ccc(-c2cc(NC(=O)c3c(F)cccc3F)c(C(=O)O)s2)cc1	ATG4B inh 92.0 | PLA2 ctr 94.0
C=CCN(c1ccc(C(=O)NCCN2CCOCC2)cc1)S(C)(=O)=O	none
CCOC(=O)c1c(C)nc2sc(C(N)=O)c(N)c2c1-c1ccc(OC)cc1	ATG4B inh 65 | PLA2 ctr 74
Cc1noc(C)c1CSCC(=O)N(C)CC(=O)Nc1ccc(F)c(F)c1F	none
CC(C)C(=O)N1CCN(c2ccccc2NC(=O)c2ccc3c(c2)OCCO3)CC1	none (no result: T cell HTS)
Cc1ccccc1CSCC(=O)Nc1ccccc1-c1ccccc1	ATG4B inh 51.4 | PLA2 ctr 58.9
Cc1nn(CCC(N)=O)c2nc(-c3cccs3)cc(C(F)(F)F)c12	ATG4B inh 86 | PLA2 ctr 84
Cc1cccc(N=C2NC(=O)/C(=C/C=C/c3ccco3)S2)c1C	ATG4B inh 83.2 | PLA2 ctr 51.2
COC[C@H](NS(=O)(=O)c1ccc(Br)cc1F)[C@@H](O)c1ccccc1	none (no result: T cell HTS, ATG4B inh, HKDC1 inhibitor)
CCCc1ccc(OC(=O)c2cccs2)cc1	ATG4B inh 43 | ATG4B confirm 70 | PLA2 ctr inactive
S=c1[nH]nc(-c2ccccc2)n1/N=C/c1ccc(-c2ccccc2Cl)o1	ATG4B inh 41.7 | PLA2 ctr 58.1
CCc1cc2c(=O)oc(-c3ccc(Br)cc3)nc2s1	none (no result: T cell HTS)
COc1ccc([N+](=O)[O-])cc1NS(=O)(=O)c1ccc(C)cc1	none
Cc1nc(NC(=O)c2ccccc2)sc1-c1csc(NCc2ccco2)n1	ATG4B inh 41 | PLA2 ctr 67
O=C1C2CC=CCC2C(=O)N1Cc1ccccc1 (stereo not drawn)	none
Cc1cccc(S(=O)(=O)N2CCn3cccc3C2C)c1 (stereo not drawn)	none
CC(C)c1cccc(C(C)C)c1NC(=O)CN(C)C1CCS(=O)(=O)C1 (stereo not drawn)	none
CC1(c2ccc(NC(=O)c3ccccc3F)cc2)CC1(Cl)Cl (stereo not drawn)	ATG4B inh 56.8 | PLA2 ctr 67.1
Cc1nn(C)cc1/C=C/C(=O)c1ccc(O)cc1	none
Cc1cc(C(=O)N/N=C/c2ccc(-c3cccc(Cl)c3Cl)o2)n[nH]1	ATG4B inh 50.3 | PLA2 ctr inactive
Cc1ccc(C(=O)OCC(=O)NCc2ccc(Cl)cc2)s1	none (no result: T cell HTS, ATG4B inh, HKDC1 inhibitor)
Cc1cc(Nc2ccc(Cl)cc2)n(-c2cccc(Cl)c2)n1	ATG4B inh 41.4 | PLA2 ctr 63.4
O=c1[nH]cc(CCCc2ccccc2)c(=O)[nH]1	none (no result: T cell HTS, ATG4B inh, HKDC1 inhibitor)
CCOC(=O)C1=C(C)Nc2ncnn2C1c1cccnc1 (stereo not drawn)	none
COC(=O)c1c(NC(=O)CN2C(=O)c3ccccc3C2=O)sc(Cc2ccc3c(c2)OCO3)c1C	none
O=C(Nc1nccs1)c1cncc(Br)c1	none
O=[N+]([O-])c1ccc(Sc2ncccn2)c([N+](=O)[O-])c1	none (no result: PKA-R1A activ, PKA-R2B act)
CCN(Cc1ccc2c(c1)OCCO2)C(=O)CSc1nc(C)nc2sc(C)c(C)c12	ATG4B inh 47 | PLA2 ctr 68
N#Cc1c(NC(=O)C2CC(c3c(F)cccc3Cl)=NO2)sc2c1CCC2 (stereo not drawn)	ATG4B inh 59 | PLA2 ctr 53
COc1cccc(S(=O)(=O)N(C)C[C@@H]2Oc3cc(C#CCN(C)C)ccc3S(=O)(=O)N([C@H](C)CO)C[C@@H]2C)c1	none (no result: T cell HTS, ATG4B inh, HKDC1 inhibitor)
Fc1ccc2cc(-c3ccccc3F)ncc2c1	none
C=CCN(CC=C)C(=O)c1c(OC)cccc1OC	none
CNC(=O)Nc1cccc(-c2cc(-c3c(Cl)cccc3Cl)no2)c1	ATG4B inh 59.3 | PLA2 ctr 64.5
CN(C)CCOc1cc(Cl)cc(Cl)c1	none
Cc1onc(-c2ccccc2Cl)c1C(=O)NC(=S)NCC(=O)c1ccccc1	ATG4B inh 45 | PLA2 ctr inactive
CC(=O)N1CCN(c2ccc(NC(=O)c3ccc4c(c3)OCCO4)cc2)CC1	none
COc1cc(C=NNc2ccc(S(=O)(=O)Nc3ccccc3C(=O)O)cc2[N+](=O)[O-])ccc1O	ATG4B inh 46.4 | PLA2 ctr 62.8
COc1ccc(CCCN2CCC(CN3CCNC(=O)C3=O)CC2)cc1OC	none (no result: T cell HTS, ATG4B inh)
CSc1ccccc1OCc1cc(C(=O)N2CCc3sccc3C2)no1	ATG4B inh 72.1 | PLA2 ctr 78.5
COc1cc(CNc2ccc(N3CCCC3)cc2)ccc1OCc1ccccc1	none
Cc1nc2ccc(NC(=O)c3cc(S(=O)(=O)N4CCOCC4)ccc3C)cc2s1	none
O=c1cc(-c2ccccc2Cl)oc2c(NS(=O)(=O)c3cc(Cl)cc(Cl)c3O)ccc(O)c12	ATG4B inh 101 | PLA2 ctr 103
COc1cc(-c2nnc(-c3cc(OC)c(OC)c(OC)c3)o2)cc(OC)c1OC	none
Cc1cc(=O)oc2cc(OCC(=O)Nc3cccc(S(=O)(=O)N(C)C)c3)ccc12	ATG4B inh 40.0 | PLA2 ctr inactive
CC1CCCCC1NCC(=O)Nc1ccccc1-c1ccccc1 (stereo not drawn)	ATG4B inh 48 | PLA2 ctr 53
C=CC(=O)Nc1cccc(Nc2nc(N[C@H]3CC[C@H](N(C)C)CC3)nc3c2ncn3C(C)C)c1	none (no result: T cell HTS)
Cc1ccccc1CSc1nnnn1-c1ccc(C(N)=O)cc1	ATG4B inh 58 | PLA2 ctr 54
Cc1cc(C(=O)N/N=C/c2ccc(-c3cccc(Br)c3)o2)n[nH]1	none (no result: PKA-R1A activ, PKA-R2B act)
CCN(CCCn1c(SCC#N)nc2ccccc2c1=O)c1ccccc1	ATG4B inh 43.5 | PLA2 ctr inactive
Cc1ccc(-c2[nH]nc3c2C(c2ccc(OC(=O)N4CCOCC4)cc2)C(C#N)=C(N)O3)cc1 (stereo not drawn)	ATG4B inh 43 | ATG4B confirm 78 | PLA2 ctr inactive
COC(=O)[C@@]12CCCCN1[C@H](c1ccc(-c3ccc4c(c3)OCO4)cc1)[C@H]1C(=O)N(C)C(=O)[C@H]12	none
Cc1sc(-n2c(C)cc(/C=C3\SC(=S)NC3=O)c2C)c(C#N)c1C	ATG4B inh 81 | PLA2 ctr 74
Cc1ccc(C(=O)NNC(=S)Nc2cccc(Cl)c2Cl)cc1[N+](=O)[O-]	ATG4B inh 47.9 | ATG4B confirm 78.0 | PLA2 ctr inactive
CN(CC(=O)Nc1ccccc1Br)CC(=O)Nc1ccccc1-c1ccccc1	none
